B1: tRNA (parent)
chain: GUUCCGUUGGCGUAAUGGUAACGCGUCUCCCUCCUAAGGAGAAGACUGCGGGUUCGAGUCCCGUACGGAACG

Variants of: B1
Assay: yeast fitness, log relative to wild type (ln ratio); higher = fitter; tRNA-Arg(CCU), competitive growth, 37 C, 1 M NaCl
Outline: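 Genotype fitness is expressed as the natural log of its generations over those of the wild type. Each pool of the tRNA-Arg(CCU) variant library, carried on a HIS3 centromeric plasmid in BY4742 lacking the chromosomal gene, came from one of two independent transformations and grew 4 generations in SC-HIS at 30 °C before ~6.5 generations (~26.5 h) in SC-HIS 1M NaCl at 37 °C. Generation numbers used OD-scaled log2 output/input frequencies from 125 bp paired-end Illumina sequencing, combined across replicates by inverse-variance weighting.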
With U2C G6A A43C C46U C66U A69G A70U the “yeast fitness (ln)” value was -0.3. With U2C G6A A43C C46U C66U A69G A70G the “yeast fitness (ln)” value was -0.00874. For U2C G6U A43C C66U A69G A70G, the “yeast fitness (ln)” value was -0.31. With U2C G6U A43C C66U A69G A70U the “yeast fitness (ln)” value was -0.231. In the case of U2C G6A C27U A43C A69G A70G C71U, the “yeast fitness (ln)” value is reported as -0.256. For U2C G6A C27U A43C C66U A69G A70G, the “yeast fitness (ln)” value was -0.0511. In the case of U2C G6A C27U A43C C66U A69G A70U, the “yeast fitness (ln)” value is reported as -0.33. With U2C G6A C27U A43C C46U C71U the “yeast fitness (ln)” value was -0.115. With U2C G6U A70G C71U the “yeast fitness (ln)” value was -0.0899. In the case of U2C G6A A43C C46U C66U, the “yeast fitness (ln)” value is reported as -0.0992. For U2C G6A C27U A43C C46U C66U C71U, the “yeast fitness (ln)” value was -0.122. In the case of U2C G6U C27U A43C C66A A70U, the “yeast fitness (ln)” value is reported as -0.167. In the case of U2C G6U C27U A43C C66A A70G, the “yeast fitness (ln)” value is reported as -0.0266. With U2C G6A C66U C71U the “yeast fitness (ln)” value was -0.28. For U2C G6A C27U A43C C46U A70U, the “yeast fitness (ln)” value was -0.0327. With U2C G6A C27U A43C C46U A70G the “yeast fitness (ln)” value was -0.133. In the case of U2C G6U C27U A43C C66A A70G C71U, the “yeast fitness (ln)” value is reported as -0.0868. In the case of U2C G6U C27U A43C C46U A69G C71U, the “yeast fitness (ln)” value is reported as -0.187. In the case of U2C G6U C27U A43C A69G A70U C71U, the “yeast fitness (ln)” value is reported as -0.513. With U2C G6A A43C C66A A70U C71U the “yeast fitness (ln)” value was -0.261. In the case of U2C G6A C66A A70U C71U, the “yeast fitness (ln)” value is reported as -0.0758. With U2C G6U A43C C66A C71U the “yeast fitness (ln)” value was -0.0984. For U2C G6A C27U A43C C46U A70G C71U, the “yeast fitness (ln)” value was -0.0979. With U2C G6A C27U A43C C46U A69G C71U the “yeast fitness (ln)” value was -0.113. For U2C G6A C27U A43C C46U C66U A69G A70U C71U, the “yeast fitness (ln)” value was -0.32. In the case of U2C G6A C46U C66A A70G C71U, the “yeast fitness (ln)” value is reported as -0.142. With U2C G6A C46U C66A A69G A70G C71U the “yeast fitness (ln)” value was -0.258. With U2C G6A A43C C66U A70U the “yeast fitness (ln)” value was -0.06. In the case of U2C G6A A43C C66U A70G, the “yeast fitness (ln)” value is reported as -0.0213. With U2C G6A C71U the “yeast fitness (ln)” value was -0.0812. In the case of U2C G6U A43C C46U A69G A70U, the “yeast fitness (ln)” value is reported as -0.0621. For U2C G6U A43C C46U A69G A70G, the “yeast fitness (ln)” value was -0.3. For U2C G6U C27U A43C A69G A70G C71U, the “yeast fitness (ln)” value was -0.281. In the case of U2C G6U A43C C46U C66U A70G C71U, the “yeast fitness (ln)” value is reported as -0.352. In the case of U2C G6U C27U A43C C46U, the “yeast fitness (ln)” value is reported as -0.0629. For U2C G6U A43C C46U C66A A69G A70U C71U, the “yeast fitness (ln)” value was -0.396. With U2C G6A C27U C46U the “yeast fitness (ln)” value was -0.0382. With U2C G6A C27U A43C C46U A69G A70U the “yeast fitness (ln)” value was -0.122. With U2C G6A C27U A43C C46U A69G A70G the “yeast fitness (ln)” value was -0.0933. With U2C G6A A43C C46U C66U A69G A70U C71U the “yeast fitness (ln)” value was -0.319. For U2C G6A C27U A69G A70U, the “yeast fitness (ln)” value was -0.115. In the case of U2C G6A C27U A69G A70G, the “yeast fitness (ln)” value is reported as -0.252. For U2C G6U C27U A43C C66A A69G A70U C71U, the “yeast fitness (ln)” value was -0.398. For U2C G6U A43C C46U C66A A70U, the “yeast fitness (ln)” value was -0.21. For U2C G6U A43C C46U C66A A70G, the “yeast fitness (ln)” value was 0.0031. With U2C G6A C27U C66A A69G A70G C71U the “yeast fitness (ln)” value was -0.0666. With U2C G6A C27U C46U A69G A70G the “yeast fitness (ln)” value was -0.236. For U2C G6A C27U C46U A69G A70U, the “yeast fitness (ln)” value was -0.152. For U2C G6A C46U C66A A70U C71U, the “yeast fitness (ln)” value was -0.0695. For U2C G6A A43C C66U A69G A70U C71U, the “yeast fitness (ln)” value was -0.366. In the case of U2C G6U C27U A43C C71U, the “yeast fitness (ln)” value is reported as -0.23. For U2C G6U A43C C66U A69G A70U C71U, the “yeast fitness (ln)” value was -0.479. In the case of U2C G6A C27U C66U A69G A70G C71U, the “yeast fitness (ln)” value is reported as -0.0741. With U2C G6U A70G the “yeast fitness (ln)” value was -0.0391. With U2C G6U A70U the “yeast fitness (ln)” value was -0.0726. In the case of U2C G6U A69G C71U, the “yeast fitness (ln)” value is reported as -0.0844. In the case of U2C G6U A69G A70G C71U, the “yeast fitness (ln)” value is reported as -0.325. With U2C G6A C27U C46U A70U the “yeast fitness (ln)” value was -0.0585. For U2C G6A C27U C46U A70G, the “yeast fitness (ln)” value was -0.0764. For U2C G6A C27U C66U A69G A70U C71U, the “yeast fitness (ln)” value was -0.386. In the case of U2C G6A C66U A69G C71U, the “yeast fitness (ln)” value is reported as -0.225. For U2C G6A C46U A70G, the “yeast fitness (ln)” value was 0.00625. For U2C G6A C46U A70U, the “yeast fitness (ln)” value was -0.0378. In the case of U2C G6A C27U A43C C46U C66U A69G C71U, the “yeast fitness (ln)” value is reported as -0.281. For U2C G6A C27U C46U C66A A69G A70U C71U, the “yeast fitness (ln)” value was -0.384. With U2C G6A C46U C66U A69G the “yeast fitness (ln)” value was -0.293. With U2C G6A C27U A43C C46U the “yeast fitness (ln)” value was -0.0171. With U2C G6A C27U A43C C46U C66U A69G A70U the “yeast fitness (ln)” value was -0.173. With U2C G6A C27U A43C C46U C66U A69G A70G the “yeast fitness (ln)” value was -0.0296. For U2C G6A C46U C66U A70U, the “yeast fitness (ln)” value was -0.0206. For U2C G6A C46U C66U A70G, the “yeast fitness (ln)” value was -0.00418. In the case of U2C G6A C66U A69G, the “yeast fitness (ln)” value is reported as -0.271. With U2C G6A C27U C46U C66U A70U C71U the “yeast fitness (ln)” value was -0.174. With U2C G6A A43C C46U C66U A70U C71U the “yeast fitness (ln)” value was -0.199. With U2C G6U C27U A70U C71U the “yeast fitness (ln)” value was -0.136. With U2C G6A C27U C66U A70G C71U the “yeast fitness (ln)” value was -0.0401. In the case of U2C G6U C27U A43C C46U C66A, the “yeast fitness (ln)” value is reported as 0.00284. With U2C G6U C27U A43C C46U C66U the “yeast fitness (ln)” value was -0.0875. With U2C G6U A43C the “yeast fitness (ln)” value was -0.0574. With U2C G6A C27U A43C A70G C71U the “yeast fitness (ln)” value was -0.156. In the case of U2C G6A C27U C66U A70U, the “yeast fitness (ln)” value is reported as -0.203. In the case of U2C G6A C27U C66U A70G, the “yeast fitness (ln)” value is reported as -0.0339. In the case of U2C G6U C27U A43C C66U C71U, the “yeast fitness (ln)” value is reported as -0.338. For U2C G6U A43C C66A A69G A70G C71U, the “yeast fitness (ln)” value was -0.0618.
